An excerpt weighted towards active compounds, which were near 3.1% of everything screened.
GPR7 antag – GPR7 receptor antagonists, primary screen, cell-based, fluorescence, single concentration; Neuropeptides B/W receptor type 1 (Homo sapiens), P48145; 290,000 compounds, 1.1% hits; GPR7-expressing cells, fluorescence antagonist assay; inhibition, % at 4.4 µM; AID 1861, 2009; in the data active means inhibition above about 16%, passing the limit was not always enough;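 further: cells stimulated with the agonist NPW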
Target sequence (P48145 whole entry, looked up): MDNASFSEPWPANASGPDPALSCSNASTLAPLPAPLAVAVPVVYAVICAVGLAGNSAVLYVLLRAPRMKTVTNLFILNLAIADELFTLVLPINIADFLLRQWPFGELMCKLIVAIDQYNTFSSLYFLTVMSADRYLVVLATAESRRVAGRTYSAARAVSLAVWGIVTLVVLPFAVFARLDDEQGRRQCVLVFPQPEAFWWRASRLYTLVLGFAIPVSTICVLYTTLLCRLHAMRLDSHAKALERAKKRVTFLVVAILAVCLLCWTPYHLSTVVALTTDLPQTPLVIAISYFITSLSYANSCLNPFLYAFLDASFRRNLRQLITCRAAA
CHO parental Ca – ATP-evoked calcium signal inhibitors, parental CHO, primary screen, counter-screen for OX1R antagonist project, cell-based, fluorescence, Fluo-8 calcium dye. inhibition, % at 5.6 µM. 330,000 compounds, 0.63% hits. parental CHO-K1, ATP-induced calcium, Fluo-8 fluorescence. AID 463079, 2010;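 active means inhibition above that plate's mean sample inhibition plus 3 SD, cut at about 26% in these data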
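test system = CHO parental line | reagent = ATP stimulus | measured by = intracellular calcium via Fluo-8 no-wash fluorescent dye | control set = ATP and no-ATP DMSO wells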
OX1R antag-1 – antagonists of human orexin 1 receptor (OX1R); 330,000 compounds, 1.8% hits; inhibition, % at 6.6 µM; OX1R-expressing cells, FRET antagonist read-out; AID 485270, 2010; Orexin/Hypocretin receptor type 1 (Homo sapiens), O43613; in the data active means inhibition mostly above about 38%, no sharp cut-off; inactive means mostly below about 40%
GalR3 antag – GalR3 antagonists in HEK293 cells, primary screen, cell-based, fluorescence readout; Galanin receptor type 3 (Homo sapiens), O60755; HEK293 GalR3-CNG cAMP membrane potential fluorescence; galR3 body fused to GalR1 C-terminus; inhibition, % at 3 µM; 360,000 compounds, 0.44% hits; AID 651719, 2012;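 active means inhibition above the screen-wide average plus 3 SD, cut at about 13% in these data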;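 further: forskolin and galanin both at EC90 stimulate the cells; cAMP rise reported by CNG channel membrane potential dye signal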
Target sequence (O60755 1-299 limits assumed): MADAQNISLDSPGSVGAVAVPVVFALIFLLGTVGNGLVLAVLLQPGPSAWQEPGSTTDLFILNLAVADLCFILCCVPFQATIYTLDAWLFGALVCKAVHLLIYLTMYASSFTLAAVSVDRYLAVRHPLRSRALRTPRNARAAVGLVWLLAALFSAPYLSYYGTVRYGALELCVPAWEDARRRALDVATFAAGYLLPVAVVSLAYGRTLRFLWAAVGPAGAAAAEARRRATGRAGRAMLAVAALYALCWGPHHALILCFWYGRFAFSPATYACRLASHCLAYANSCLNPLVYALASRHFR
OX1R antag-2 – OX1R (HCRTR1) antagonists, primary screen, fluorescence, CHO/OX1R cells, Fluo-8 calcium, orexin A. 330,000 compounds, 0.43% hits. AID 434989, 2010. Orexin/Hypocretin receptor type 1 (Homo sapiens), O43613. Fluo-8 calcium fluorescence. inhibition, % at 5 µM;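 active means inhibition above its plate's threshold, mean inhibition of all tested compounds on the plate plus 3 SD, cut at about 37% in these data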
Large screens that a line does not name were inactive.

CC(=O)/C(N=Nc1ccc(C(=O)O)cc1[N+](=O)[O-])=C(\C)O	OX1R antag-1 40.6
CC(=O)N1CCN(C(=O)c2cc(C)oc2C)CC1	none (no result: GPR7 antag)
CCOc1ccc(C(=O)Nc2ccc3c(c2)C(=O)NC3=O)cc1	none
O=C(Nc1ncccn1)c1ccc([N+](=O)[O-])o1	OX1R antag-1 41.1
CN(CCOc1ccccc1)C(=O)c1cc([N+](=O)[O-])cc([N+](=O)[O-])c1	OX1R antag-1 38
NC(=O)c1ccsc1NC(=O)c1ccc([N+](=O)[O-])o1	OX1R antag-1 33.7 (no result: GPR7 antag)
CCOC(=O)NNc1ccc2nonc2c1[N+](=O)[O-]	OX1R antag-1 35 (no result: GalR3 antag)
COC(=O)c1cccc(NC(=O)/C=C/c2cccc([N+](=O)[O-])c2)c1	none
CCOC(=O)c1ccc(/C=N/O)[n+](Cc2ccccc2)c1	OX1R antag-1 59.9
O=S(=O)(c1cccc2nsnc12)N1CCCC1	none
O=C(N/N=C/c1ccc([N+](=O)[O-])cc1)c1ccc(NS(=O)(=O)c2cccs2)cc1	none (no result: GPR7 antag)
Cc1nc(C(=O)N(C)C)nn1-c1ccc([N+](=O)[O-])cc1	none
CCOC(=O)c1c(-c2ccccc2)oc2ccc(OC(C)C(=O)O)cc12 (centres undefined)	none
Cn1cc([N+](=O)[O-])c(C(=O)NNC(=O)c2ccc([N+](=O)[O-])cc2Cl)n1	OX1R antag-1 44.2
CSc1nc(C)cc(OCCNS(=O)(=O)c2ccc(C)cc2)n1	OX1R antag-1 39
Cc1cccc(/C=N/NC(=O)c2cc(C3CC3)nc3ccccc23)n1	OX1R antag-1 73.6
O=C(CSc1n[nH]c(=O)[nH]c1=O)c1cccc([N+](=O)[O-])c1	OX1R antag-1 48.3
C=CCNC(=O)c1cccc2c1C(=O)c1ccc(N3CCOCC3)cc1S2(=O)=O	OX1R antag-1 64 (no result: GPR7 antag)
O=C(Nc1cccnc1)Nc1cccc([N+](=O)[O-])c1	none
CCN(CC)CC(C)(C)C(=O)/C=C/c1ccc(/C=C/C(=O)C(C)(C)CN(CC)CC)cc1	GalR3 antag 36 (no result: GPR7 antag, CHO parental Ca, OX1R antag-1, OX1R antag-2)
O=C(COC(=O)c1ccccc1Br)NCCC1=CCCCC1	none
O=C(COC(=O)c1ccc([N+](=O)[O-])s1)Nc1ccccc1	OX1R antag-1 72
O=C(NCCNC(=O)c1cc(OCC(F)(F)F)ccc1OCC(F)(F)F)Nc1cccc(C(F)(F)F)c1	GPR7 antag 20.8
CC1=Nc2ccccc2/C1=C/c1sc(=N)n(-c2nccs2)c1O	CHO parental Ca 47, OX1R antag-2 64 (no result: GalR3 antag)
COc1ccccc1-c1nnc2sc(-c3ccc(N(C)C)cc3)nn12	OX1R antag-1 69
CCCCNC(=S)Nc1ccc([N+](=O)[O-])cc1	GPR7 antag 23
O=C(Nc1ncc(S(=O)(=O)c2ccc([N+](=O)[O-])cc2)s1)c1ccccc1F	CHO parental Ca 39.0, OX1R antag-2 53.6
CCn1c(C)nc2cc(-c3nnc(-c4c(-c5ccccc5)noc4C)o3)ccc21	CHO parental Ca 37, OX1R antag-1 45
CSc1nncn1/N=C/c1ccc2c(c1)OCO2	none
C=CCN1C[C@H](COC(=O)c2cccc(C)c2)Oc2cccc(F)c2S1(=O)=O	none (no result: GPR7 antag, CHO parental Ca, OX1R antag-1, OX1R antag-2)
COc1ccccc1CCn1cnc(-c2cccc(Br)c2)c1CC(C)C	none (no result: GPR7 antag, CHO parental Ca, OX1R antag-1, OX1R antag-2)
CCOC(=O)N1CCN(C(=O)C2CCCN(Cc3nc(-c4ccc(Cl)cc4)oc3C)C2)CC1 (centres undefined)	GalR3 antag 82
O=c1ccc2cccc([N+](=O)[O-])c2[nH]1	none (no result: GPR7 antag, CHO parental Ca, OX1R antag-1, OX1R antag-2)
CC1CCC2(CC1)NC(=O)N(CC(=O)Nc1ccc(N3CCOCC3)cc1)C2=O (centres undefined)	CHO parental Ca 71.3
COc1cccc(-c2nc(CS(=O)(=O)CC(=O)Nc3c(C)cccc3C)c(C)o2)c1	none (no result: GalR3 antag)
Cc1nn(-c2ccccc2)c(Cl)c1C(=O)N1CCN(c2ncnc3c2cnn3-c2ccccc2)CC1	CHO parental Ca 78, OX1R antag-1 83, OX1R antag-2 51
O=C(OCc1nnc(-c2ccccc2)o1)c1ccc([N+](=O)[O-])s1	OX1R antag-1 47 (no result: GPR7 antag)
O=C(Nc1ccc(F)cc1F)c1cc(-c2ccco2)on1	CHO parental Ca 35
COc1ccc(CC(=O)Nc2ccccc2C(F)(F)F)cc1S(=O)(=O)N1CCOCC1	none (no result: GPR7 antag, CHO parental Ca, OX1R antag-1, OX1R antag-2)
CCNC(=O)C1CCCN(C(=O)c2ccc(F)c(Cl)c2)CC1 (centres undefined)	none (no result: GPR7 antag, CHO parental Ca, OX1R antag-1, OX1R antag-2)
Cc1sc2ncnc(N3CCN(S(=O)(=O)c4ccc(C(C)(C)C)cc4)CC3)c2c1C	CHO parental Ca 51 (no result: GPR7 antag)
CCC(C)c1ccc(NC(=O)c2cccs2)cc1 (centres undefined)	OX1R antag-1 39.8
COc1ccc(-c2cn3c(C)c(C(=O)Nc4ccncc4)sc3n2)cc1	none (no result: GalR3 antag)
Cc1cc2c(NCc3ccccc3)ncnc2s1	CHO parental Ca 32.5
CC(C)COc1ccc(/C(=N/O)c2ccccc2)cc1	CHO parental Ca 32.9
N#Cc1ccc(OCC(=O)N[C@@H](Cc2ccccc2)c2nc3ccccc3[nH]2)cc1	none (no result: GPR7 antag, CHO parental Ca, OX1R antag-1, OX1R antag-2)
Cc1cc(C)c(C#N)c(SCC(=O)c2cc(C)n(CCc3ccccc3)c2C)n1	CHO parental Ca 46
COCCNS(=O)(=O)c1ccc2c(c1)C(=O)c1cc(S(=O)(=O)NCCOC)ccc1-2	OX1R antag-1 66.3
Cc1cc(CN(Nc2ccccc2)c2ccccc2)cc(C)n1	none (no result: GPR7 antag, CHO parental Ca, OX1R antag-1, OX1R antag-2)
COc1ccccc1S(=O)(=O)N(C)C[C@H]1Oc2cc(Br)ccc2S(=O)(=O)N([C@H](C)CO)C[C@H]1C	none (no result: GPR7 antag, CHO parental Ca, OX1R antag-1, OX1R antag-2)
Cc1sc2ncnc(N3CCN(S(=O)(=O)c4ccc(Br)cc4)CC3)c2c1C	none
Cc1c(Cl)cnc(NC(=O)COC(=O)c2ccc([N+](=O)[O-])s2)c1Cl	OX1R antag-1 63
CCC1Sc2ccc(S(=O)(=O)Nc3ccc(OC)c(OC)c3)cc2NC1=O (centres undefined)	CHO parental Ca 44.7, OX1R antag-2 46.4
CC(C)(C)c1ccc(-n2nc(C#N)c(Cl)cc2=O)cc1	GPR7 antag 84.5 (no result: CHO parental Ca, OX1R antag-1, OX1R antag-2)
CCCNC(=O)C1(C)CCCN(Cc2cccc(Oc3ccccc3)c2)C1 (centres undefined)	none (no result: GPR7 antag, CHO parental Ca, OX1R antag-1, OX1R antag-2)
O=C(NCc1ccc(F)cc1)c1cc(-c2ccco2)on1	CHO parental Ca 32
CCCNC(=O)CSc1nnc(NC(=O)C2CC(=O)N(c3ccccc3OC)C2)s1 (centres undefined)	none (no result: GPR7 antag, CHO parental Ca, OX1R antag-1, OX1R antag-2)
COc1ccc(CNC(=O)CN2CCC(NC(=O)c3cccc(OC)c3)CC2)cc1	none (no result: GPR7 antag, CHO parental Ca, OX1R antag-1, OX1R antag-2)

Assay outcomes deposited in PubChem by The Scripps Research Institute Molecular Screening Center.
